Assay [1] concerns the target Cellular tumor antigen p53 (Homo sapiens) (UniProt P04637). Nature of the assay: Inhibition of p53-mediated transactivation in human MCF7 cells in presence of 50 ug/ml of 5-fluorouracil after 24 hrs by beta-galactosidase reporter gene assay. The format is cell-based. In outline: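 MCF7 cells carrying a lacZ reporter under a p53-responsive promoter, treated with 5-FU 50 µg ml–1 across a range of test-agent concentrations. β-galactosidase measured colorimetrically in cell extracts after 24 h drug incubation. Means ± s.d., n = 3.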
For orientation: In a reporter assay the amount or activity of a reporter protein is the signal.

In assay [2] the test system is HeLa. Briefly: Antiapoptotic activity against staurosporine-induced cell death in human HeLa cells assessed as caspase 7 activity at 10 uM after 24 hrs. The class given is functional, cell-based.
The test system of assay [3] is NCI-H1299. Briefly: Antiapoptotic activity against staurosporine-induced cell death in human H1299 cells assessed as caspase 3 activity at 10 uM after 24 hrs. The class given is functional, cell-based.
Assay [4] concerns NCI-H1299. Nature of the assay: Antiapoptotic activity against staurosporine-induced cell death in human H1299 cells assessed as caspase 7 activity at 10 uM after 24 hrs. The format is functional, cell-based.
Assay [5] concerns HeLa. Briefly: Antiapoptotic activity against staurosporine-induced cell death in human HeLa cells assessed as caspase 3 activity at 10 uM after 24 hrs. The format is functional, cell-based.
For assay [6], the target named is Cellular tumor antigen p53 (Homo sapiens) (UniProt P04637). Briefly: Inhibition of p53-mediated transactivation in human MCF7 cells in presence of 0.5 ug/ml of doxorubicin after 24 hrs by beta-galactosidase reporter gene assay. The class given is cell-based. In outline: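 MCF7 cells with a p53-responsive lacZ reporter treated with Dox 0.5 mg ml–1 (so in the source) plus a range of compound concentrations; β-galactosidase measured colorimetrically in cell extracts after 24 h; means ± s.d., n = 3.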

Assay [7] shares this target. Nature of the assay: Inhibition of p53-dependent transactivation of p21 in gamma-stimulated human ConA cells. The class given is cell-based. In outline:
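ConA cells given 10 µM test agent and 10 Gy gamma irradiation. Protein extracts taken 6 h post-irradiation and p21 detected by immunoblotting.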

The source made the active and inactive calls. The calls are words filed in the database; no cut-off is given here.

Chain of Cellular tumor antigen p53 (Homo sapiens) (P04637 whole entry, looked up): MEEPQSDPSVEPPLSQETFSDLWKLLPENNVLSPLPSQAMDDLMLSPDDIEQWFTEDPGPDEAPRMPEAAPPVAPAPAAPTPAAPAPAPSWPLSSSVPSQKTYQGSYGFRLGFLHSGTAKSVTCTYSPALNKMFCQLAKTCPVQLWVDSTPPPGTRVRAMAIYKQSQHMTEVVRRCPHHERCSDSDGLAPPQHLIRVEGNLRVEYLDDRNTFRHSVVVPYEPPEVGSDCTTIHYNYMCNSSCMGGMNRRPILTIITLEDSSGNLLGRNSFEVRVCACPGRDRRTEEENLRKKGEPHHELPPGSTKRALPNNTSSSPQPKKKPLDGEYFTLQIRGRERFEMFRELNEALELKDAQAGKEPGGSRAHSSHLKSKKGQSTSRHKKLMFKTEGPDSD

With `O=c1[nH]cc(F)c(=O)[nH]1`, in assay [1], the inhibition entry is “inactive”.

Consider `CN[C@@H]1C[C@H]2O[C@@](C)([C@@H]1OC)n1c3ccccc3c3c4c(c5c6ccccc6n2c5c31)C(=O)NC4`, for which the outcome with HeLa [2], in the assay with NCI-H1299 [3], with NCI-H1299 [4] and in the assay with HeLa [5] was inactive.

Take `COc1cccc2c1C(=O)c1c(O)c3c(c(O)c1C2=O)C[C@@](O)(C(=O)CO)C[C@@H]3O[C@H]1C[C@H](N)[C@H](O)[C@H](C)O1`: the inhibition entry in assay [6] is “inactive”.

With `Cc1ccc(C(=O)Cn2c3c(sc2=N)CCCC3)cc1`, the inhibition entry in assay [7] is “Active”.
